# Hck Nef HTS = human Hck-Nef kinase inhibition; actives 0.68% (n = 220,000); P08631; Recombinant Hck-YEEI plus Nef, Z-Lyte FRET kinase assay; inhibition, % at 20 µM;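 active = Hck-Nef kinase inhibition above about 50%, limit read from the data; inactive = inhibition below that limit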;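 also: 0% = DMSO with Hck plus Nef and 100% = Hck alone without Nef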
# Runt-SMMHC FRET = inhibitors of human RUNX1 Runt domain binding to CBFb-SMMHC | Q01196+Q13951 | Cerulean-Runt/Venus-CBFb-SMMHC FRET ratio 530/480, 1 h | inhibition, % at 20 µM | actives 0.74% (n = 220,000) | AID 1434;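 active = mean inhibition across duplicate retests at 20 µM reaching about 50%, limit read from the data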;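 also: 0% = DMSO wells and 100% = wells with excess untagged CBFb-SMMHC; inhibitors lower the FRET ratio by blocking Runt binding to CBFb-SMMHC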
# Target sequence (Q01196 whole entry, looked up, the tested form may be a part): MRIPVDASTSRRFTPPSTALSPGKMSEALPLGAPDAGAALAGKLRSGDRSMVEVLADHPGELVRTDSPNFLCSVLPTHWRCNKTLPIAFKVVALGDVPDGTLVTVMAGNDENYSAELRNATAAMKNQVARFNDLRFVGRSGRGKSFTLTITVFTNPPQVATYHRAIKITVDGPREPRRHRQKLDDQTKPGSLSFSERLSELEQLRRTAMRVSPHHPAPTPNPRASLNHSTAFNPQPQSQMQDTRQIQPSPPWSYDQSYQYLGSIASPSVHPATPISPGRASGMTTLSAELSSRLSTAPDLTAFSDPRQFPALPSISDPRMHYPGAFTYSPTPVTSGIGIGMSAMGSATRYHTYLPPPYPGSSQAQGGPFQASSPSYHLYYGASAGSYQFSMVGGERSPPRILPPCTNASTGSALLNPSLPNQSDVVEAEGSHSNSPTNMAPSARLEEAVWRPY
# Target sequence (Q13951 whole entry, looked up, the tested form may be a part): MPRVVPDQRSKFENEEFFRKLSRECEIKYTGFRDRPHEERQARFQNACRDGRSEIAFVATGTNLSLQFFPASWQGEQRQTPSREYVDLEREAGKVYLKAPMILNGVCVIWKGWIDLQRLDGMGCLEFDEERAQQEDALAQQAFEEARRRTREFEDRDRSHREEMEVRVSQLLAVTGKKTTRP
# RanGTP-Imp inh = inhibitors of RanGTP-importin-beta interaction, primary screen, biochemical, FRET, CFP-Ran, YFP-importin-beta, homogeneous; inhibition, % (no concentration beside the values); cell-free CFP-Ran/YFP-importin-beta FRET ratio; actives 1.1% (n = 300,000);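 active = more than half of the replicate wells show a fall in the fluorescence ratio signal beyond about 16%, limit read from the data, passing the limit was not always enough; inconclusive = exactly half of the replicate wells pass the set limit; inactive = fewer than half of replicates pass the limit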;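 also: 0% = DMSO wells and 100% = Ran loaded with GDP instead of GTP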
# Runt-CBFb FRET = blocks binding of human RUNX1 Runt domain to CBFb | Q01196+Q13951 | Cerulean-Runt/Venus-CBFb FRET ratio 530/480, 1 h | inhibition, % at 20 µM | actives 0.46% (n = 220,000) | AID 1496;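 active = inhibition over about 50% at 20 µM in the single-dose screen, limit read from the data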;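 also: 0% = DMSO wells and 100% = excess unlabeled CBFb competitor control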
#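 System: Cerulean-labeled Runt domain protein | Quantity: 100 nM of each labeled protein | Schedule: 1 h compound exposure, room temperature | Detection: Fluorescence energy transfer, 422 nm excitation, 530/480 nm emission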
# Hck-Nef confirm = Hck-Nef kinase inhibition, confirmation; AID 463188; calls only at 10 µM; shares compounds with Hck Nef HTS; actives 28% (n = 1,300); Recombinant Hck-YEEI:Nef, Z-Lyte FRET kinase assay;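 active = average inhibition of at least 50%, with Z-scores no higher than 3 in both the phospho-tyrosine peptide and fluorescence counterscreens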
# The depositor's hits bear a star; i = inactive; ? = inconclusive; / = no result shown; + = active, no number. Most compounds without a hit are left out; they make up all but 1.8% or so of the library.
SMILES,Hck Nef HTS,Runt-SMMHC FRET,RanGTP-Imp inh,Runt-CBFb FRET,Hck-Nef confirm
Cc1cc(C)n(-c2nc3ccccc3nc2Nc2ccc(CC(=O)O)cc2)n1,16,4,?,1,/
Cc1ccc(C23CC4CC(CC(C(=O)N5CCN(C)CC5)(C4)C2)C3)cc1,24,4,2,-2,/
CN(C)CCCNc1nc(-c2ccccc2)nc2ccccc12,-6,3,1,0,/
O=[N+]([O-])c1cccc(-c2nc3ccccc3s/c2=N/O)c1,-4,0,4,0,/
O=C(N/N=C\c1ccc(F)cc1)c1ccc(Cn2cc(Br)c([N+](=O)[O-])n2)o1,62*,3,5,0,+
Cc1nc2ccccc2nc(=O)c1NNc1ccccc1,101*,-3,3,0,+
CN1CCN(c2nnc(-c3ccccc3)c(-c3ccccc3)n2)CC1,-3,-2,1,2,/
COc1ccccc1/C=N\Nc1cn[nH]c(=O)c1Cl,61*,-1,4,1,i
CCOC(=O)c1c(NC(=O)c2cc(-c3ccc(Cl)s3)nc3ccccc23)sc(C(N)=O)c1C,66*,-38,-3,-25,i
CC1(C)CC(=O)C2=C(C1)c1c(ccc3ccccc13)NC2c1ccc(C(=O)O)cc1 (stereo unspecified),/,/,-1,/,/
CCOc1cc(C2c3c(oc4ccccc4c3=O)C(=O)N2c2nccs2)ccc1O (stereo unspecified),85*,2,-2,0,i
O=C(Cc1ccc(Cl)cc1)Nc1ccc(-c2nnc(-c3ccco3)o2)cc1,4,8,-1,13,/
Nc1c(C(=O)NCC2CCCO2)c2nc3ccccc3nc2n1-c1ccccc1 (stereo unspecified),55*,-20,78*,83*,/
O=C1CC(c2cc(-c3ccccc3)no2)C1,/,/,8,/,/
CCCCOc1ccc(-c2nnc(N)s2)cc1,78*,2,3,-4,+
Cc1cc(C)c2c(N)c(C(=O)N/N=C/c3cccnc3)sc2n1,73*,2,7,3,i
COc1nc(N)c(S(=O)(=O)c2ccc(C)cc2)cc1C#N,1,24,5,10,/
COc1ccc(CN(C(=O)CSc2nnc(-c3ccc(F)cc3)o2)c2ccc(F)cc2)cc1,77*,-2,0,-1,i
COc1ccc(N(CC(=O)NCc2ccc(F)cc2)C(=O)c2snc(C(N)=O)c2N)cc1OC,/,/,3,/,/
CC1(OC(=O)CCc2ccccc2)C(=O)C=C2C=C(c3ccsc3)OC=C2C1=O (stereo unspecified),71*,-12,-11,3,/
CSc1nc(N(C)CCO)c2sc3nc(-c4ccco4)c4c(c3c2n1)CCC4,89*,-80,-2,-11,i
COc1ccc(N=Nc2c(C)[nH][nH]c2=O)cc1,60*,-14,0,-10,i
C=CCOc1ccc(/C=C2\SC(=S)N(C(C(=O)O)c3ccccc3)C2=O)cc1 (stereo unspecified),51*,-24,-2,-24,+
Cc1cc2cc3c(C)cc(=O)oc3c(C)c2o1,/,/,0,/,/
O=C(Nc1cccc(F)c1)c1ccc(S(=O)(=O)N2CCCCC2)cc1,/,/,-1,/,/
SMILES,Hck Nef HTS,Runt-SMMHC FRET,RanGTP-Imp inh,Runt-CBFb FRET,Hck-Nef confirm
O=C(O)/C=C/C(=O)Nc1ccc(S(=O)(=O)Nc2nccs2)cc1,/,/,0,/,/
COc1ccc(OC)c(NC(=O)Cn2cc(C#N)c3cc(Br)ccc32)c1,69*,-1,-3,2,i
COc1ccc(NC(=O)/C(C#N)=C\c2ccc(OCc3ccc(C(=O)O)cc3)c(OC)c2)cc1,70*,0,-5,-3,i
N#Cc1cc2c(=O)n3ccccc3nc2n(CCCn2ccnc2)c1=N,55*,40,140*,12,i
CCOC(=O)C(=O)Nc1cccc(C(=O)OCC)c1,1,1,-1,0,/
COc1cc(/C=C(/C#N)c2ccc(F)cc2)ccc1OCc1ccc(C(=O)O)o1,55*,-2,3,-2,+
Cc1ccccc1OCCN(C#N)c1nc(N(C)C)nc(N(C)C)n1,17,0,4,2,/
CCCN1CC=C2C(C#N)=C(N)C(C#N)(C#N)C(c3cccc(OC)c3OC)C2C1 (stereo unspecified),23,78*,104*,94*,/
COc1ccc(-c2oc3cccnc3c2C#CCO)cc1,/,/,5,/,/
N=C1S/C(=C\c2ccc(-c3ccccc3C(=O)O)o2)C(=O)N1c1ccc2c(c1)OCO2,85*,-26,-10,-7,+
Cc1ccc(-n2nc3c(c2NC(=O)CC(C)C)CS(=O)C3)cc1 (stereo unspecified),/,/,-5,/,/
COc1ccc(C2SCC(=O)N2Cc2ccccc2)cc1 (stereo unspecified),/,/,2,/,/
O=C(c1c[nH]c(C(=O)C(Cl)(Cl)Cl)c1)c1ccccc1Br,79*,0,0,0,i
O=[N+]([O-])c1ccc(-c2nn(-c3ccccc3)cc2/C=N/n2c(-c3ccncc3)n[nH]c2=S)cc1,54*,2,4,11,i
O=C(O)CSc1cc(C(=O)c2ccccc2O)cn2c(=O)c3c(-c4ccccc4)csc3nc12,61*,-31,4,-16,+
COc1ccc2nc(C)c(C(N)=O)cc2c1,21,2,?,0,/
Cc1ccn2c(=O)nc(SCC(=O)NC3CCCCC3)nc2c1,/,/,3,/,/
COc1ccc(C(=O)Nc2ccccc2-c2nnn(CC(=O)Nc3ccc4c(c3)OCCO4)n2)cc1,60*,0,0,-2,i
COC(=O)C1=C(C)OC(N)=C(C#N)C1c1ccccc1F (stereo unspecified),0,2,-15,2,/
CCN1CCN(c2cc(=O)n(C3CCCCC3)c(=O)[nH]2)CC1,6,0,?,1,/
CCOC(=O)c1c(C)[nH]c(C(=O)OCC(=O)N2CCc3ccccc32)c1C,92*,3,-2,-7,i
CC1=C(C(=O)OCC2CCCO2)C(c2ccc(C)cc2)C2=C(CCCC2=O)N1 (stereo unspecified),63*,18,2,5,i
CCCCNC(=O)c1cc2c(=O)n3cccc(C)c3nc2n(Cc2ccncc2)c1=N,67*,70*,188*,20,i
O=S(=O)(O)c1cccc(N=Nc2c(O)ccc3ccccc23)c1,85*,-195,-6,-5,+
FC(F)(F)c1cc(-c2ccco2)nc(NCc2ccccc2)n1,1,-4,2,1,/
SMILES,Hck Nef HTS,Runt-SMMHC FRET,RanGTP-Imp inh,Runt-CBFb FRET,Hck-Nef confirm
CC(=O)c1c(C)[nH]c(C(=O)NCc2ccc(F)cc2)c1C,18,0,-5,-2,/
Oc1ccc(Nc2ccnc3cc(Cl)ccc23)cc1,64*,0,5,4,+
O=C(CN(Cc1cccs1)C(=O)CNS(=O)(=O)c1ccc(Cl)cc1)NCC1CCCO1 (stereo unspecified),53*,-6,6,2,i
COc1cc(OC)c(/C=N/NC(=O)c2ccncc2)cc1Br,4,-1,1,/,/
O=C1NN(c2ccccc2)C(=O)/C1=C/c1coc2ccccc2c1=O,88*,-1,-2,-2,+
CCn1cc(C2CC(=O)NC2=O)c2ccccc21 (stereo unspecified),17,-2,0,1,/

# Screening data as filed in PubChem.
